Screening data deposited in PubChem by Broad Institute.
An excerpt weighted towards active compounds, which were near 3.1% of everything screened.
ERAP1 inh: human ERAP1 aminopeptidase inhibitors, primary screen, biochemical, single point, plate reader | inhibition, % at 10.7 µM | recombinant ERAP1, Leu-AMC fluorescence, 60 min | AID 652197, 2013 | hit rate 0.15% among 340,000;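 active means mean replicate inhibition of at least 30%, or all replicates individually reaching that 30% level; inactive means mean below 30% and not every replicate reaching it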;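 further: 0% = neutral control wells and 100% = L-leucinethiol positive control wells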
rRNA inh HTS: reduced GFP signal of wild-type E. coli, primary screen, bacterial rRNA inhibitor project, GFP/RFP fluorescence, OD600, single point; E. coli WT GFP vs humanized-ribosome RFP mutants, 24 h; active compounds read low; DMSO median 0, no signal -100; GFP signal change (wild-type ribosome), % (test concentration not listed); hit rate 1.6% among 350,000;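 active means significant combined selectivity score with lowered wild-type GFP, culture density cut under 30%, mutant RFP and density less affected; inactive means any of these conditions unmet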
SIRT5 inh: SIRT5 desuccinylase inhibitors, primary screen, biochemical, fluorescence imaging, single point, set 5 | inhibition, % at 15 µM | AID 652115, 2013 | hit rate 1.1% among 330,000 | Purified SirT5, succinyl-peptide AMC, trypsin-coupled fluorescence; in the data active means inhibition above about 15%
Target sequence (Q9NXA8 whole entry, looked up): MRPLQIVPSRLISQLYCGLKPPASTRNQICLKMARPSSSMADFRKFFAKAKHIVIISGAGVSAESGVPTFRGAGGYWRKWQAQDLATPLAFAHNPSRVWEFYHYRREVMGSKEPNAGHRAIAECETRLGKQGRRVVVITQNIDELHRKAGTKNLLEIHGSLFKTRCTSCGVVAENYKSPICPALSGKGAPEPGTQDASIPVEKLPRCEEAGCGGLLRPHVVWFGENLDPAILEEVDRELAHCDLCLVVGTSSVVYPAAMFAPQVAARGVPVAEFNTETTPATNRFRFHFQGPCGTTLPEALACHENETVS
F508del corr: F508del CFTR correction, initial screen, CFBE line, single point; CFBE cells, YFP halide quenching; stimulated with forskolin plus potentiator P3; % fluorescence drop versus neutral controls; activity (quench increase), % at 7.58 µM; hit rate 0.36% among 350,000; AID 720511, 2013;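 active means mean added fluorescence quench of at least 8% versus neutral control, with both replicates also reaching 8%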;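 further: cells transiently co-express mutant CFTR-F508del with the halide-sensitive YFP; corrector assay measuring rescue of mutant channel to the surface after 24 h compound exposure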
S100A4 MyoIIA: inhibitors of S100A4-myosin IIA peptide binding, primary screen, biochemical, fluorescence polarization, TAMRA-MyoIIA peptide; Protein S100-A4 (Homo sapiens), P26447; AID 652163, 2013; hit rate 0.14% among 360,000; inhibition, % at 10.7 µM;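 active means mean inhibition of at least 70% across replicates, with every replicate also reaching that level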
Target sequence (P26447 whole entry, looked up): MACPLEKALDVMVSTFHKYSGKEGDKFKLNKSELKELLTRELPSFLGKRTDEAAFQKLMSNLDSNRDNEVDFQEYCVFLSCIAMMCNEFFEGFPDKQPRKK
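assay system = human S100A4 monomer with TAMRA-labelled myosin IIA peptide | also added = labelled myosin peptide probe, 5 nM | incubation = 5 min between mix addition and reading | control set = DMSO and TFP controls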
The depositor's hits bear a star; · = not tested or not shown; ! = a repeat was not active.

SMILES	ERAP1 inh	rRNA inh HTS	SIRT5 inh	F508del corr	S100A4 MyoIIA
O=C(NN=Cc1ccc(O)cc1)C(=O)NN=Cc1ccc(O)cc1	0.3	1.2	2.1	1.6	4.8
CCCN1[C@@H]2c3ccc(-c4cccnc4)c(=O)n3C[C@@H]2[C@@H](CO)[C@@H]1C(=O)NCCN1CCCC1	·	-0.6	2.1	-2.6	·
COc1ccccc1C(=O)Nc1ccc2c(c1)C(=O)N(C)[C@@H]1CC[C@H](CC(=O)NCc3ccc(Cl)c(Cl)c3)O[C@@H]1CO2	-3.3	-4.4	-0.1	-0.9	8.1
CCOC(=O)NNC(=O)CCn1c2c(c3ccccc31)CCCC2	-0.9	-17.2*	-5.2	0.8	4.2
O=C(O)CCCC(=O)N1CCc2cc(S(=O)(=O)N3CCc4ccccc43)ccc21	6.2	-5.6	27.7*	1.8	-5.8
CC1CCN(CCCn2c(SCC(=O)Nc3ccccc3Cl)nc3ccccc3c2=O)CC1	-0.8	-33.0*	·	0.3	-7.1
CCc1ccc(/C=C2\SC(=S)N(CCCC(=O)NCCCN3CCOCC3)C2=O)cc1	4.2	-27.0*	-1.3	0.5	1.0
Cc1cc(/C=C(\C#N)C(=O)NCCc2c[nH]c3ccccc23)c(C)n1C	-0.5	-38.5*	-2.5	-1.2	0.0
CC(C)C(=O)Nc1ncc(Cc2ccc(Cl)cc2)s1	1.2	-27.5*	-0.1	-2.3	-5.2
C[C@H](CO)N1C[C@H](C)[C@@H](CN(C)Cc2ccccc2)Oc2c(NC(=O)C3CCCCC3)cccc2C1=O	0.4	-3.2	17.6*!	0.5	-2.1
COc1cc2cc(CCCOC(=O)c3ccc(F)cc3)oc(=O)c2cc1OC	-4.8	-24.6*	·	-1.2	-0.2
CC(C)CC#Cc1ccc2c(c1)O[C@@H](CN(C)Cc1ccccn1)[C@H](C)CN([C@H](C)CO)S2(=O)=O	-3.7	-22.9*	12.8	·	8.4
CCN1CCN(CCCNC(=O)c2cc3c(s2)-c2ccccc2OC3)CC1	54.0*	-6.8	-63.5	1.3	12.3
C[C@@H]1CN([C@H](C)CO)S(=O)(=O)c2ccc(C#CC3CC3)cc2O[C@H]1CN(C)Cc1ccc(F)cc1	-2.5	-1.2	16.0*	-10.2	10.8
O=C(C[C@@H]1CC[C@@H]2[C@H](COC[C@@H](O)CN2Cc2ccc3c(c2)OCO3)O1)N1CCOCC1	0.2	1.6	27.0*	-1.4	26.9
CC(C)NC(=O)Nc1ccc2c(c1)C(=O)N([C@H](C)CO)C[C@@H](C)[C@@H](CN(C)Cc1ccc(-c3ccccc3)cc1)O2	-2.9	-4.4	15.5*	-0.6	1.3
CCCNC(=O)N1C[C@H](O)COC[C@@H]2O[C@@H](CC(=O)N[C@@H]3CCN(Cc4ccccc4)C3)CC[C@H]21	3.2	-3.7	0.6	-0.8	-24.4
C[C@@H]1CN([C@H](C)CO)C(=O)Cc2cc(NC(=O)C3CCCCC3)ccc2O[C@H]1CN(C)C(=O)Nc1ccccc1	-0.3	2.0	-1.1	-2.3	-16.8
COc1ccc(N2CCN(C(=O)c3ccc(NS(=O)(=O)c4cccs4)cc3)CC2)cc1	-1.7	-23.1*	0.5	0.2	-3.3
Cc1c(-n2c(SCC(C)C)nc3ccccc3c2=O)c(=O)n(-c2ccccc2)n1C	0.1	-26.4*	-0.3	1.3	0.5
CCCN1[C@@H]2Cn3c(ccc(-c4cccc(OC)c4)c3=O)[C@H]1[C@@H](C(=O)NCC)[C@@H]2CO	-0.7	-0.2	-3.6	·	-0.4
COCC(=O)Nc1ccc2c(c1)OC[C@H](C)N(CC1CC1)C[C@@H](C)[C@@H](OC)CN(C)C2=O	·	2.7	20.2*	-1.9	7.2
CCOc1ccccc1N1CCN(C(=O)CCCc2nc3ccccc3s2)CC1	0.2	-29.6*	-3.5	·	1.5
CNC(=O)C[C@H]1CC[C@H]2[C@@H](COc3ccc(NS(=O)(=O)c4cccc(F)c4)cc3C(=O)N2C)O1	-1.2	-0.5	-10.1	-0.2	-26.3
Nc1ccn(C2OC(CO)C(O)C2O)c(=O)n1 (stereo not given)	0.4	·	5.0	9.7*	0.1
SMILES	ERAP1 inh	rRNA inh HTS	SIRT5 inh	F508del corr	S100A4 MyoIIA
COCC(=O)Nc1ccc2c(c1)[C@@H]1C[C@@H](CC(=O)N3CCOCC3)O[C@@H](CO)[C@@H]1O2	3.2	2.0	-3.1	-0.2	85.6*
Cc1ccccc1NC(=O)CCS(=O)(=O)c1cccc2nonc12	-1.9	7.4	-4.1	1.2	-4.2
C[C@@H]1CN([C@H](C)CO)C(=O)c2cc(NC(=O)C3CC3)ccc2O[C@H]1CN(C)S(=O)(=O)c1cn(C)cn1	-2.5	2.0	-1.6	-0.2	11.7
O=C(COC(=O)Cc1c(Cl)cccc1Cl)Nc1ccc2[nH]c(=O)[nH]c2c1	-0.3	-21.1	9.9	1.5	-2.4
O=C(CCn1c2c(c3ccccc31)CCCC2)NNC(=O)c1ccc([N+](=O)[O-])cc1	-7.9	·	4.9	·	5.6
O=C(Nc1ccccc1N1CCOCC1)c1cccc(S(=O)(=O)Nc2ccccc2F)c1	6.2	·	-2.5	1.8	-7.7
COc1ccc(-c2ccc([C@@H]3[C@@H](CO)N4C(=O)CN(Cc5ccc(F)cc5)C[C@H]34)cc2)cc1	-2.4	-2.6	-1.8	-2.9	-2.3
COc1ccc(Nc2nc3cc(-c4ccsc4)sc3c(=O)n2C)cc1OC	-0.7	-20.8*	2.2	-1.0	-5.0
O=C(CN1c2ccccc2S(=O)(=O)c2ccccc21)NCc1ccccc1	3.2	-13.8	-2.9	-1.4	-0.9
Fc1ccc(-c2csc3ncnc(N4CCN(Cc5ccccc5)CC4)c23)cc1	-0.9	-23.1*	1.9	-3.2	5.5
CC(C)NC(=O)N(C)C[C@H]1Oc2ncc(C#Cc3ccc(F)cc3)cc2C(=O)N([C@@H](C)CO)C[C@H]1C	-1.0	-1.7	-3.4	-0.7	5.4
Cc1ccc(-c2cc(Cc3ccccc3)c(=O)[nH]n2)cc1	0.9	-36.5*	-3.0	-0.6	-7.3
COc1cccc(NC(=O)N[C@H]2CC[C@@H](CC(=O)Nc3ccc(-c4ccccc4)cc3)O[C@@H]2CO)c1	2.5	-49.7	5.5	0.0	0.1
C/C(=N\NC(=O)CSc1nc2ccccc2s1)c1cccnc1	1.2	-20.9*	-1.7	-0.5	-7.4
CC(=O)Nc1cccc(-c2ccnc3c2CC(C(=O)Nc2ccc4c(c2)OCO4)O3)c1 (stereo not given)	1.9	-21.9*	-0.1	7.0	0.4
C[C@@H]1CN([C@H](C)CO)S(=O)(=O)c2ccc(C3=CCCCC3)cc2O[C@@H]1CN(C)C(=O)Nc1ccc2c(c1)OCO2	2.5	-0.1	15.2*	-1.8	-2.6
Cc1ccc(Oc2coc3cc(O)ccc3c2=O)cc1	-6.8	-24.0*	-6.3	-2.1	-1.6
C[C@H](CO)N1C[C@H](C)[C@@H](CN(C)Cc2ccncc2)Oc2c(NC(=O)NC3CCCCC3)cccc2C1=O	·	-3.6	·	·	·
CN(C)C(=O)c1ccc(-c2ccc3n(c2=O)C[C@@H]2[C@@H](CO)[C@H](C(=O)NCCc4ccccc4)N[C@H]32)cc1	-3.0	0.9	-42.9	·	-9.1
COc1cccc(NC(=O)CN(C)CC(=O)NCc2ccco2)c1	0.9	6.2	16.9*	-2.0	-4.2
